According to ChEMBL document CHEMBL6096655, “Discovery of a novel, selective CK2 inhibitor class with an unusual basic scaffold” (Eur J Med Chem, 2025):

Tests used:
[1] = Upregulation of PARP cleavage in human U-937 cells by measuring signal 1 at 30 uM measured after 48 hrs by immunoblot analysis; type: functional
In short: (§1)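 U937 cells exposed to compound or DMSO for 48 h, then lysed in Laemmli buffer. Lysates were run on 8–16% gradient SDS-PAGE, semi-dry blotted to PVDF and probed for PARP. Detection used IR-fluorescent secondary antibodies. The cleaved/uncleaved PARP signal ratio was obtained by densitometry. Results are representative of two independent experiments.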

Homo sapiens [2] = species on record: Homo sapiens; test: Inhibition of human recombinant GST tagged CDK1/cyclin B expressed in insect cells at 2 uM by Eurofins kinase assay relative to control
[3] = molecular target: Dual specificity tyrosine-phosphorylation-regulated kinase 1A (Homo sapiens) (UniProt Q13627); test: Inhibition of human DYRK1A at 2 uM by Eurofins kinase assay relative to control
[4] = molecular target: Dual specificity tyrosine-phosphorylation-regulated kinase 2 (Homo sapiens) (UniProt Q92630); test: Inhibition of human DYRK2 at 2 uM by Eurofins kinase assay relative to control
786-0 [5] = test: Antiproliferative activity against human 786-0 cells assessed as inhibition of cell growth at 30 uM measured after 3 to 4 days by MTT assay relative to control; type: functional; details: time 3-4 day
In short: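 786-O cells (RPMI, 10% FCS) seeded at 5000 per well and left overnight. Compound was added at a single 30 µM concentration in 1% FCS medium (DMSO max. 0.2%). Cells grew 3–4 days at 37 °C, 5% CO₂, with no medium change, and were read by MTT. Percent inhibition is the mean of duplicates that differed by ≤10%.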

786-0 [6] = test: Antiproliferative activity against human 786-0 cells assessed as inhibition of cell growth measured after 3 to 4 days by MTT assay; type: functional; details: time 3-4 day
In short: (§2)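 786-O or U937 cells grown in RPMI with 2 mM L-glutamine, 1% pen/strep and 10% FCS. Cells were seeded at 5000 per well and left overnight, then switched to 1% FCS medium containing compound or DMSO (max. 0.2% final). Growth ran 3–4 days at 37 °C in 5% CO₂ without medium change, followed by MTT read-out. GI50 is the mean ± SD of at least two independent experiments.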

[7] = molecular target: Homeodomain-interacting protein kinase 3 (Homo sapiens) (UniProt Q9H422); test: Inhibition of human recombinant HIPK3 at 2 uM by Eurofins kinase assay relative to control
[8] = molecular target: Serine/threonine-protein kinase D1 (Homo sapiens) (UniProt Q15139); test: Inhibition of human recombinant PRKD1 at 2 uM by Eurofins kinase assay relative to control
[9] = molecular target: CDC7/DBF4 (Cell division cycle 7-related protein kinase/Activator of S phase kinase) (Homo sapiens) (UniProt Q9UBU7+O00311); test: Inhibition of human recombinant GST tagged CDC7/DBF4 expressed in Baculovirus expression system at 2 uM by Eurofins kinase assay relative to control
[10] = molecular target: Homeodomain-interacting protein kinase 2 (Homo sapiens) (UniProt Q9H2X6); test: Inhibition of human recombinant HIPK2 at 2 uM by Eurofins kinase assay relative to control
[11] = molecular target: Serine/threonine-protein kinase 17A (Homo sapiens) (UniProt Q9UEE5); test: Inhibition of human STK17A at 2 uM by Eurofins kinase assay relative to control
[12] = molecular target: Mitogen-activated protein kinase 8 (Homo sapiens) (UniProt P45983); test: Inhibition of human recombinant MAPK8 at 2 uM by Eurofins kinase assay relative to control
[13] = Upregulation of PARP cleavage in human U-937 cells by measuring signal 1 at 5 uM measured after 48 hrs by immunoblot analysis; type: functional; in short: as §1
[14] = molecular target: Proto-oncogene tyrosine-protein kinase Src (Homo sapiens) (UniProt P12931); test: Inhibition of human recombinant SRC at 2 uM by Eurofins kinase assay relative to control
U-937 = test: Antiproliferative activity against human U-937 cells assessed as inhibition of cell growth measured after 3 to 4 days by MTT assay; type: functional; details: time 3-4 day; in short: as §2
[15] = molecular target: cAMP-dependent protein kinase catalytic subunit alpha (Homo sapiens) (UniProt P17612); test: Inhibition of human recombinant PRKACA at 2 uM by Eurofins kinase assay relative to control
[16] = molecular target: Signal transducer and activator of transcription 3 (Homo sapiens) (UniProt P40763); test: Inhibition of STAT3 phosphorylation in human 786-O cells at 10 uM measured after 48 hrs by immunoblot analysis relative to control
[17] = molecular target: Eukaryotic translation initiation factor 2 subunit 2 (Homo sapiens) (UniProt P20042); test: Inhibition of eIF2beta phosphorylation in human 786-O cells at 8 uM measured after 48 hrs by immunoblot analysis relative to control
[18] = molecular target: PAS domain-containing serine/threonine-protein kinase (Homo sapiens) (UniProt Q96RG2); test: Inhibition of human recombinant PASK at 2 uM by Eurofins kinase assay relative to control
[19] = molecular target: Serine/threonine-protein kinase Chk1 (Homo sapiens) (UniProt O14757); test: Inhibition of human recombinant CHK1 at 2 uM by Eurofins kinase assay relative to control
[20] = molecular target: Mitogen-activated protein kinase 1 (Homo sapiens) (UniProt P28482); test: Inhibition of human MAPK1 at 2 uM by Eurofins kinase assay relative to control
[21] = Upregulation of PARP cleavage in human U-937 cells by measuring signal 1 at 15 uM measured after 48 hrs by immunoblot analysis; type: functional; in short: as §1
[22] = Upregulation of PARP cleavage in human U-937 cells by measuring signal 2 at 10 uM measured after 48 hrs by immunoblot analysis; type: functional; in short: as §1
Homo sapiens [23] = species on record: Homo sapiens; test: Inhibition of human recombinant His-tagged PIK3CA/PIK3R1 at 2 uM by Eurofins kinase assay relative to control
[24] = molecular target: Serine/threonine-protein kinase pim-1 (Homo sapiens) (UniProt P11309); test: Inhibition of human recombinant PIM1 at 2 uM by Eurofins kinase assay relative to control
[25] = system: Mast/stem cell growth factor receptor Kit (Homo sapiens), P10721 [D816H]; test: Inhibition of human recombinant GST/His tagged KIT D816H mutant expressed in insect cells at 2 uM by Eurofins kinase assay relative to control
Sequence of Mast/stem cell growth factor receptor Kit (Homo sapiens), P10721 [D816H] (P10721 whole entry D816H): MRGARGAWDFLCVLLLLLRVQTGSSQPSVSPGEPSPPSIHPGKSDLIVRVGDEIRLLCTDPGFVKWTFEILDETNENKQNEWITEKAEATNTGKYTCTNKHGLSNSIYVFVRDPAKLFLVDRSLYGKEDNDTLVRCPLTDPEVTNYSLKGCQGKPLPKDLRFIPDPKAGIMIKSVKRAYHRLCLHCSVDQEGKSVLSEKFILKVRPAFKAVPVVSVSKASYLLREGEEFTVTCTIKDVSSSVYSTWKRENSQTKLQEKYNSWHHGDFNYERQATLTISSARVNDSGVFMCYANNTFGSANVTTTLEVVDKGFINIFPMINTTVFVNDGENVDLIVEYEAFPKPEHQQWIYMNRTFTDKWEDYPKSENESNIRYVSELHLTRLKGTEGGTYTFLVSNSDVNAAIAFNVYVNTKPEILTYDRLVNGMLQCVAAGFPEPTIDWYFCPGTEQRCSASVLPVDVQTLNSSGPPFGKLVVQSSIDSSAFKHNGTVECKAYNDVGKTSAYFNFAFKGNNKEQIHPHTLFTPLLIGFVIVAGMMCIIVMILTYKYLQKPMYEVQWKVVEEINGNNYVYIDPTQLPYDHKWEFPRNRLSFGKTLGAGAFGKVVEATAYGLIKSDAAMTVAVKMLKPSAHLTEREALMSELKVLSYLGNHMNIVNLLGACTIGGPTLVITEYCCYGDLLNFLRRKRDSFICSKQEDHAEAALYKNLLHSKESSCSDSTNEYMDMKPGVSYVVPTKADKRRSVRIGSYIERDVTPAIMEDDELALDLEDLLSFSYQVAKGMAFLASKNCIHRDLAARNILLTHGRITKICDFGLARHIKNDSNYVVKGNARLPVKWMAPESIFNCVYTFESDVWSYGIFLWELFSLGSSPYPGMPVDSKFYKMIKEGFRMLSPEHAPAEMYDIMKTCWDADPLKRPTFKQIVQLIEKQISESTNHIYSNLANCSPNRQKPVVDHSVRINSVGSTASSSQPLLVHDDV

Sequence of PAS domain-containing serine/threonine-protein kinase (Homo sapiens) (Q96RG2 whole entry, the tested form may be a part): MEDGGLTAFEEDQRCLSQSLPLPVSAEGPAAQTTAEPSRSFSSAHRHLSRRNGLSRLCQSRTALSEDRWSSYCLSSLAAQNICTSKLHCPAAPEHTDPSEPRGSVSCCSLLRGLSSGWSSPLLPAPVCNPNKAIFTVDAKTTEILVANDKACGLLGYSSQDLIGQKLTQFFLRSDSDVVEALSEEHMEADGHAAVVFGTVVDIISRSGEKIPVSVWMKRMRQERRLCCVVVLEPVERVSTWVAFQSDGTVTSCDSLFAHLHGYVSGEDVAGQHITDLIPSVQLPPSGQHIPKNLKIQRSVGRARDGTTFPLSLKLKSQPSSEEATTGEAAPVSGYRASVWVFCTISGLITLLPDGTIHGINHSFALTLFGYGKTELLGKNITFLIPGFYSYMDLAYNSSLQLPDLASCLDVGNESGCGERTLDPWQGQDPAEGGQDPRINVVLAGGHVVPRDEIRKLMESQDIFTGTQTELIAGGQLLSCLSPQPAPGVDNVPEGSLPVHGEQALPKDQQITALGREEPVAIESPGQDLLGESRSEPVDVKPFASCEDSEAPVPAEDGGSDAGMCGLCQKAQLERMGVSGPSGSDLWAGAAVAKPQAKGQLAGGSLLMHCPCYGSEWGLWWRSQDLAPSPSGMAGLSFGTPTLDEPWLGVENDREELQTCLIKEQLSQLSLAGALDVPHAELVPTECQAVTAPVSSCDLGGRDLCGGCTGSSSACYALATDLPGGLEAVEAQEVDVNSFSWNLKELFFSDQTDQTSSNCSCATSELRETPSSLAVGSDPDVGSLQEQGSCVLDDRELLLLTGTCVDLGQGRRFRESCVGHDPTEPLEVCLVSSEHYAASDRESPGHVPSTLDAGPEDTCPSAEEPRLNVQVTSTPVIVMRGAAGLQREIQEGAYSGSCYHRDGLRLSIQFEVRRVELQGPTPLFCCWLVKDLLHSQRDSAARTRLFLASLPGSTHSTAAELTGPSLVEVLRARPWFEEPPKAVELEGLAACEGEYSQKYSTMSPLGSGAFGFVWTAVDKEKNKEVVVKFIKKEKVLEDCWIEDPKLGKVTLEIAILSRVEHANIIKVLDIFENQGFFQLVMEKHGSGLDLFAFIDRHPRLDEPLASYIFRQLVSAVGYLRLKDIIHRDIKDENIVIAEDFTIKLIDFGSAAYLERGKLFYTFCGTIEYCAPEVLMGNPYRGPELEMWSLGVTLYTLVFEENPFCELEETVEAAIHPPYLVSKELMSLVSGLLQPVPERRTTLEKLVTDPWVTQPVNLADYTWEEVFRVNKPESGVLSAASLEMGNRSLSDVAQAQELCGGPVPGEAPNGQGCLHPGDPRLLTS
Sequence of Homeodomain-interacting protein kinase 3 (Homo sapiens) (Q9H422 whole entry, looked up): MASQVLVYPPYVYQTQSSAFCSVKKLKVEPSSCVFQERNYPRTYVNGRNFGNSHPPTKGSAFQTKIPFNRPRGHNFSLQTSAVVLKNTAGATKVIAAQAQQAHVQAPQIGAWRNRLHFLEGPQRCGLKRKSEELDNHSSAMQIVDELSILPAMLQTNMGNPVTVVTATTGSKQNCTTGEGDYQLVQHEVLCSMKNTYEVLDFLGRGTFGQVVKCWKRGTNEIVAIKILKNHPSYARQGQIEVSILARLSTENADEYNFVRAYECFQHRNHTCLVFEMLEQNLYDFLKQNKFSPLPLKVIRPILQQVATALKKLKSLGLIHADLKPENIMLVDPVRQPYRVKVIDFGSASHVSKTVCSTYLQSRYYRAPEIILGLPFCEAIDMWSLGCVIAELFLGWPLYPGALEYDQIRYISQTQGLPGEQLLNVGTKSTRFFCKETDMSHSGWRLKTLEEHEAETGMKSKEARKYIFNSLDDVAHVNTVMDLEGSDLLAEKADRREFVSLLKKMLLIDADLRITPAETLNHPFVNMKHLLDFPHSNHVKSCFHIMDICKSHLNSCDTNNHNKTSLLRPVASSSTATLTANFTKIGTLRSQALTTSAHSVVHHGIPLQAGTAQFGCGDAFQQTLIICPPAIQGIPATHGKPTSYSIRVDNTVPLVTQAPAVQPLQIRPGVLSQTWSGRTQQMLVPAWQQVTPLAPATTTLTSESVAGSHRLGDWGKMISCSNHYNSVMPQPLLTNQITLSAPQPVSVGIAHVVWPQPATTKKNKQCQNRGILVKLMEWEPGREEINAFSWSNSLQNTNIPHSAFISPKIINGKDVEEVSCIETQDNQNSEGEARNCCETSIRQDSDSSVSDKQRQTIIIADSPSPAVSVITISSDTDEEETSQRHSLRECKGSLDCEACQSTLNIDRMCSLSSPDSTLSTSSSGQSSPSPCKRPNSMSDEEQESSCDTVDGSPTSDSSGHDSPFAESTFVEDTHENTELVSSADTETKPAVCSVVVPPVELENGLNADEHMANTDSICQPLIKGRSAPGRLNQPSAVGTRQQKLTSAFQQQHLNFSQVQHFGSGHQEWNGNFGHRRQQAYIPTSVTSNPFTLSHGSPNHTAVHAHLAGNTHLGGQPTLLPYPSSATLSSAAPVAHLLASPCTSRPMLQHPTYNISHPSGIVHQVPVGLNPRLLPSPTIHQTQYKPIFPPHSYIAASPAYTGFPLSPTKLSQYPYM
Sequence of Mitogen-activated protein kinase 8 (Homo sapiens) (P45983 whole entry): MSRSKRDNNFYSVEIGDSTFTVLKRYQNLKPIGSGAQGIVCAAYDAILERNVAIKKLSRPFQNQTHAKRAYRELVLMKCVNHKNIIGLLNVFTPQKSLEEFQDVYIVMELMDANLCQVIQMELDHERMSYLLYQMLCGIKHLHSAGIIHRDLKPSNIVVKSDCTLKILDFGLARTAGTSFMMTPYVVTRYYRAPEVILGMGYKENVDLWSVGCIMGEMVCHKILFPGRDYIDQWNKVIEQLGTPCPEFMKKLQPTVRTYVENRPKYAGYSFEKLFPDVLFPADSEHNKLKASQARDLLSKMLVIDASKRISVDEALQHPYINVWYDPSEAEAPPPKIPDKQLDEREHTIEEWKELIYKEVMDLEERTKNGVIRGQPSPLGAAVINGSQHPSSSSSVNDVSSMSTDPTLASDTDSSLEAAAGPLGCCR
Sequence of Dual specificity tyrosine-phosphorylation-regulated kinase 2 (Homo sapiens) (Q92630 whole entry): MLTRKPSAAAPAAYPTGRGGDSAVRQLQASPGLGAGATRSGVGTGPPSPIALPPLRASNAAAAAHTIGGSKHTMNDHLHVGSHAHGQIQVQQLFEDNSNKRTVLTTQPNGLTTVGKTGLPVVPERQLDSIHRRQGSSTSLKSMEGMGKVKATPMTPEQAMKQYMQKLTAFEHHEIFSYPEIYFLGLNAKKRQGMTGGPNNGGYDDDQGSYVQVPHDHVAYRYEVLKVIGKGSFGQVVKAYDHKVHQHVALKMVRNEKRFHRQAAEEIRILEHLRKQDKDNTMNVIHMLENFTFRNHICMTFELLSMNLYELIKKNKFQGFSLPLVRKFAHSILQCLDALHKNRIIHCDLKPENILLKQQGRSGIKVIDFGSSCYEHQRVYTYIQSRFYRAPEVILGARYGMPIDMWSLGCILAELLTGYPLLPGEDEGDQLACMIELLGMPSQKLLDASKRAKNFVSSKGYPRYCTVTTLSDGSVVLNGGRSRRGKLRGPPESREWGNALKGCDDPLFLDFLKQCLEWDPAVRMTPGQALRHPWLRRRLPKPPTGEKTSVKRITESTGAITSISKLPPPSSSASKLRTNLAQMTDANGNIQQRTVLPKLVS
Sequence of Serine/threonine-protein kinase pim-1 (Homo sapiens) (P11309 whole entry, looked up): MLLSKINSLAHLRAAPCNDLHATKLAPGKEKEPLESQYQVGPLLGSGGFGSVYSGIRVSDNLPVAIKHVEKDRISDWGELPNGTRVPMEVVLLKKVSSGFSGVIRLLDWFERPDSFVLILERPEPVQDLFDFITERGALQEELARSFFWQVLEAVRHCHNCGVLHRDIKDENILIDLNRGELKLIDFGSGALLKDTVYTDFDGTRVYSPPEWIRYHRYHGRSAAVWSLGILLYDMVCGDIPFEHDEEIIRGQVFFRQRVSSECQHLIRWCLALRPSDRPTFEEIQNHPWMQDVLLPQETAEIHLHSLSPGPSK

inhibition [3]: 4%
inhibition [4]: 9%
GI50 (786-0 [6]): 7.3 µM
inhibition [7]: 9%
inhibition [8]: 10%
inhibition [9]: 0%
inhibition [10]: 15%
inhibition [11]: 0%
inhibition [12]: 18%
inhibition [14]: 6%
GI50 (U-937): 7.5 µM
inhibition [15]: 6%
inhibition [16]: 97%
inhibition [17]: 32%
inhibition [18]: 0%
inhibition [19]: 16%
inhibition [20]: 2%
inhibition (Homo sapiens [23]): 0%
inhibition [24]: 0%
inhibition [25]: 4%
Compound: Clc1ccc(N2CCN(c3ncnc4sc5c(c34)CCNC5)CC2)cc1.O=C(O)C(F)(F)F
Activity [1]: 98%
inhibition (Homo sapiens [2]): 4%
inhibition at 30 µM (786-0 [5]): 102%
Activity [13]: 72%
Activity [21]: 96%
Activity [22]: 38%
